From ChEMBL document CHEMBL2331437, “Meroterpenoid pigments from the basidiomycete Albatrellus ovinus” (J Nat Prod, 2013)

Key:
Assay type in all cases: functional, cell-based
[1] = Cytotoxicity against human […] cells after 48 hrs by MTT assay
Summary of the method: (§1)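 Cells grown in RPMI-1640 or DMEM with 10% FBS, 37 °C, 5% CO2. Seeded at 1 × 10^5 cells/mL; adherent lines allowed 12 h to attach, suspension cells seeded just before dosing. Compounds at various concentrations in triplicate, 48 h. MTT (100 μg per well) 4 h at 37 °C, SDS lysis, OD 595 nm; IC50 by Reed and Muench method.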

MCF7 = experiment: Cytotoxicity against human MCF7 cells after 48 hrs by MTT assay; details: MCF7, 48 h; summary of the method: as §1
HL-60 = experiment: Cytotoxicity against human HL60 cells after 48 hrs by MTT assay; details: HL-60, 48 h; summary of the method: as §1
A549 = experiment: Cytotoxicity against human A549 cells after 48 hrs by MTT assay; details: A549, 48 h; summary of the method: as §1

With `COc1cc(C)c(O)c2c1C=C[C@@](C)(CC/C=C(\C)CCC=C(C)C)O2` [ALBATRELIN B] the IC50 [1] was over 40 µM, the IC50 (MCF7) was over 40 µM and the IC50 (HL-60) was over 40 µM. It also gave an IC50 (A549) of over 40 µM.
With `COC(=O)c1c(O)cc(O)c(C/C=C(\C)CC/C=C(\C)CCC=C(C)C)c1C` [ALBATRELIN A] the IC50 [1] was over 40 µM, the IC50 (MCF7) was over 40 µM and the IC50 (HL-60) was over 40 µM. For the same compound, the IC50 (A549) was over 40 µM.
With `CC(C)=CCC/C(C)=C/CC[C@]1(C)C=Cc2c(O)cc(C)cc2O1` [CONFLUENTIN] the IC50 [1] was 17.1 µM, the IC50 (MCF7) was 23 µM and the IC50 (HL-60) was 15.1 µM. It also gave an IC50 (A549) of 18.5 µM.
Work on `CC(C)=CCC/C(C)=C/CC[C@]1(C)C=Cc2c(C)cc(O)cc2O1` [ALBATRELIN C] yielded an IC50 [1] of over 40 µM, an IC50 (MCF7) of over 40 µM and an IC50 (HL-60) of over 40 µM. For the same compound, the IC50 (A549) was over 40 µM.
For `CC(C)=CCC/C(C)=C/CC/C(C)=C/CC12C(=O)C=C(C)C(=O)C1(O)Oc1c3c(c(O)c(C)c12)O[C@](C)(CC/C=C(\C)CCC=C(C)C)C=C3` (stereo partly drawn) [ALBATRELIN F], the IC50 [1] was over 40 µM, the IC50 (MCF7) was over 40 µM and the IC50 (HL-60) was over 40 µM. The IC50 (A549) was over 40 µM.
For `CC(C)=CCC/C(C)=C/CC/C(C)=C/Cc1c(O)cc(C)c2c1oc1c3c(c(O)c(C)c12)O[C@](C)(CC/C=C(\C)CCC=C(C)C)C=C3` [ALBATRELIN D], the IC50 [1] was over 40 µM, the IC50 (MCF7) was over 40 µM and the IC50 (HL-60) was over 40 µM. The IC50 (A549) was over 40 µM.
For `CC(C)=CCC/C(C)=C/CC/C(C)=C/CC1=C(O)C(=O)C(C)=C(c2c(O)cc(O)c(C/C=C(\C)CC/C=C(\C)CCC=C(C)C)c2C)C1=O` [ALBATRELIN E], the IC50 [1] was over 40 µM, the IC50 (MCF7) was over 40 µM and the IC50 (HL-60) was over 40 µM. For the same compound, the IC50 (A549) was over 40 µM.
